Reference: ChEMBL document CHEMBL4477197, “Antitumor Activity of Spicatoside A by Modulation of Autophagy and Apoptosis in Human Colorectal Cancer Cells” (J Nat Prod, 2016)

Assays:
MRC5 = experiment: Antiproliferative activity against human MRC5 cells after 24 to 72 hrs by SRB assay; type: cell-based
Summary of the method: (§1)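 Cells from ATCC were grown at 37 °C in 5% CO2, in RPMI 1640 (A549, HCT116, SNU-638) or DMEM (MDA-MB-231, SK-HEP-1, MRC5) with 10% FBS. They were seeded at 6 × 10^3 cells/well for 24 h, then exposed for 72 h. Cells were TCA-fixed, stained with 0.4% SRB, and read at 515 nm against day-zero plates. IC50 came from nonlinear regression, as means ± SD.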

SNU-638 = experiment: Antiproliferative activity against human SNU638 cells after 24 to 72 hrs by SRB assay; type: functional, cell-based; summary of the method: as §1
MDA-MB-231 = experiment: Antiproliferative activity against human MDA-MB-231 cells after 24 to 72 hrs by SRB assay; type: functional, cell-based; summary of the method: as §1
HCT-116 = experiment: Antiproliferative activity against human HCT116 cells after 24 to 72 hrs by SRB assay; type: functional, cell-based; summary of the method: as §1
SK-HEP1 = experiment: Antiproliferative activity against human SKHEP1 cells after 24 to 72 hrs by SRB assay; type: functional, cell-based; summary of the method: as §1
A549 = experiment: Antiproliferative activity against human A549 cells after 24 to 72 hrs by SRB assay; type: functional, cell-based; summary of the method: as §1

Q: Which IC50 (MRC5) does the source give for Cc1c2ccncc2c(C)c2c1[nH]c1ccccc12 [ELLIPTECINE] here?
A: 1300 nM

Q: And the IC50 (SNU-638)?
A: 2700 nM

Q: What about the IC50 (MDA-MB-231) of the same compound?
A: 100 nM

Q: What about the IC50 (HCT-116) of the same compound?
A: 1000 nM

Q: And the IC50 (SK-HEP1)?
A: 400 nM

Q: And the IC50 (A549)?
A: 400 nM
